Compound activity as filed in PubChem BioAssay.
CYP2C19 inh – blocks human cytochrome P450 2C19 | P33261 | CYP2C19 Supersomes, luciferin-H EGE luminescence, 30 min | inhibition, % at 5 µM | hit rate 21% among 96,000 | AID 778;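 active = CYP2C19 inhibition above a set limit at 5 µM in the primary screen, cut at about 50% in these data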;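 also: plate controls were negative control wells for no effect and 2.5 mM tranylcypromine positive control for full effect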
CYP2C9 act – activators of human CYP2C9; recombinant CYP2C9, luciferin-H conversion, luminescence; hits give high values; factor 1 = untreated enzyme, 0 = blocked; activation factor at 5 µM; hit rate 1.4% among 96,000; AID 1024;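 active = activation factor of 2 or more for CYP2C9 at a 5 µM dose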;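 also: 0 = sulfaphenazole-blocked wells and 1 = vehicle-only wells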
Target sequence (P11712 whole entry, looked up): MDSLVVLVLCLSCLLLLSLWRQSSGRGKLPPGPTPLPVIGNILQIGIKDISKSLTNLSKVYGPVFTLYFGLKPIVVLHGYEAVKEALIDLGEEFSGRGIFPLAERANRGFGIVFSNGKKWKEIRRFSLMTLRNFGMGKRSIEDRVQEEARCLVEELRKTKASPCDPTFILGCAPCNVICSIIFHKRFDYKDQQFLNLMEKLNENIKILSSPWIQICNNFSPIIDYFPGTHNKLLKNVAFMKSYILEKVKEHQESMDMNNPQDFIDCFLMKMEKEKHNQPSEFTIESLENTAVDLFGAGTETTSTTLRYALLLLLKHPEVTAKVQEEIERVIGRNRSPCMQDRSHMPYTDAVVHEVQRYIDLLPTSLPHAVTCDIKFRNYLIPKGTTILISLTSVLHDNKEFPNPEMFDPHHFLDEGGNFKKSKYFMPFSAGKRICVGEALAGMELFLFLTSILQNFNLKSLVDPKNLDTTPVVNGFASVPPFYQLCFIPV
CYP2C19 act – increases human CYP2C19 enzyme activity; P33261; recombinant CYP2C19, luciferin-H EGE luminescence; hits give high values; 0 = fully inhibited enzyme, 1 = untreated enzyme; activation factor at 5 µM; 96,000 tested, under 10 active;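 active = activation factor of at least 2 at 5 µM in the primary screen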;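 also: 0 = wells with 2.5 mM tranylcypromine and 1 = vehicle-only wells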
CYP2C9 inh – human CYP2C9 inhibition; P11712; hit rate 20% among 96,000; inhibition, % at 5 µM; CYP2C9 Supersomes, luciferin-H conversion, luminescence; AID 777;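 active = blocking of liver enzyme CYP2C9 beyond about 50% at 5 µM, limit read from the data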
HIV Rev-RRE inh – disrupts HIV-1 Rev binding to RRE RNA; hit rate 0.79% among 97,000; Rev peptide-RRE RNA binding, FRET; AID 704; P05866; inhibition, % at 8 µM;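 active = inhibition above the screen-wide mean plus 3 SD, cut at about 35% in these data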;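 also: 0% = median DMSO wells and 100% = median Neomycin B control wells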
Target sequence (P05866 whole entry, looked up): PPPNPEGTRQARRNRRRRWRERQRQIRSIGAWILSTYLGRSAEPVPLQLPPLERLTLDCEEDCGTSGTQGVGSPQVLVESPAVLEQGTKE
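System: Cy5-labelled duplex RRE RNA binding fluorescein-labelled HIV Rev peptide; Signal: fluorescein-to-Cy5 FRET, 480 nm excitation; Also added: labelled Rev peptide; Compound: one concentration, 8 µM nominal; Buffer or medium: HEPES pH 7.5 salt buffer with EDTA; Read-out: % inhibition of FRET ratio versus controls; Schedule: 5 min preincubation and 15 min binding, 25 °C.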
Cav3 T inh – human Cav3.2 channel inhibition, primary screen; O95180; Cav3.2-expressing cells, Fluo-4 calcium fluorescence FDSS; hits give low values; B-score at 10 µM; hit rate 4% among 100,000; AID 449739;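 active = single-dose well whose peak fluorescence ratio is a statistical outlier from its plate by either plate-standardised score or position-corrected B-score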
* = called active by the depositor; i = inactive; · = not tested or not shown. Hits are enriched below; roughly 27% of the tested compounds scored in any of these assays.

SMILES	CYP2C19 inh	CYP2C9 act	CYP2C19 act	CYP2C9 inh	HIV Rev-RRE inh	Cav3 T inh
CCCC/C(C)=C/[C@@H](NP(=O)(c1ccccc1)c1ccccc1)c1ccccc1	·	·	·	·	·	-2.3
CCN1CCN(Cc2cc(Br)ccc2O)CC1	22	1.3	0.8	-33	2	0.054
CC1CCN(S(=O)(=O)c2ccc(NN=C(C#N)C#N)cc2)CC1	4	0.1	1	94*	7	-8.4*
C=Cn1ccnc1P(=S)(c1nccn1C=C)c1nccn1C=C	-1	1	1	0	-1	0.22
Cc1cccc(-n2c(C)nc3ccccc3c2=O)n1	·	·	·	·	5	0.36
CCCCn1c(=O)c(C(=O)NCc2ccncc2)c(O)c2ccccc21	92*	0	0.1	100*	0	-1.7
CN1C[C@H](CNC(=O)OCc2ccccc2)C[C@@H]2c3cccc4c3c(cn4C)C[C@H]21	·	·	·	·	·	-4.4*
CNCCc1ccccc1	·	·	·	·	·	-0.071
COc1cc(CN2CCN(c3cc(C)ccc3C)CC2)ccc1O	56*	0.7	0.4	33	1	-2.9
C=CCn1c(O)c(C(C)=NC2CC2)c(=O)[nH]c1=O	2	1.1	1	-5	4	0.71
O=S(=O)(c1ccccc1)N1CCCCC1c1cccnc1 (stereo not drawn)	52*	0.9	0.5	6	2	0.18
COc1ccccc1OCCCn1cc(C(=O)c2ccco2)c2ccccc21	98*	0	0	96*	17	-1
C[C@]12CCC(=O)C(O)=C1CC[C@@H]1[C@@H]2CC[C@]2(C)C(=O)CC[C@@H]12	·	·	·	·	·	0.4
O=c1[nH]c2ccccc2n1C1CCN(CCCC(c2ccc(F)cc2)c2ccc(F)cc2)CC1	·	·	·	·	·	-4.8*
O=C(Cn1cc(C(=O)c2ccccc2)c2ccccc21)NCc1ccco1	82*	0.2	0.2	82*	1	-3.2
CC(C)CCn1c(N)c(C(=O)NCc2cccs2)c2nc3ccccc3nc21	13	0.9	0.9	10	8	0.005
CNc1ccc2oc(C[C@H]3O[C@@]4(CC[C@H]3C)O[C@H]([C@H](C)C(=O)c3ccc[nH]3)[C@H](C)C[C@H]4C)nc2c1C(=O)O	·	·	·	·	·	4.4*
COc1cc(NC(=O)CN2C3CCC2CC(O)(c2cccnc2)C3)cc(OC)c1 (stereo not drawn)	9	0.9	0.9	8	9	0.62
Cc1ccccc1Cc1c(C)nc2nc(SCC(=O)N3CCC4(CC3)OCCO4)nn2c1C	47	0.1	0.5	89*	7	2.9
CC(=NCCO)c1c(O)n(C)c(=O)n(C)c1=O	-22	1.1	1.2	-8	0	-1.8
Oc1ccc(Br)cc1CN1CCN(c2ccccc2)CC1	24	0.4	0.8	64*	3	-1.5
CC(=NCCC1=CCCCC1)c1c(O)n(C)c(=O)n(C)c1=O	42	0.5	0.6	50*	7	-0.61
O=C1NCN(c2ccccc2)C12CCNCC2	89*	1.1	0.1	-6	10	0.11
COc1ccccc1N1CCN(Cc2ccc(Br)s2)CC1	94*	0.2	0.1	78*	·	-0.89
CC1CCCN(CC(=O)N2CCCc3ccccc32)C1 (stereo not drawn)	·	·	·	·	-1	-0.44
SMILES	CYP2C19 inh	CYP2C9 act	CYP2C19 act	CYP2C9 inh	HIV Rev-RRE inh	Cav3 T inh
OCC1(CO)COC(c2cccnc2)N1 (stereo not drawn)	-7	1.1	1.1	-8	10	-0.02
CN1/C(=C\C=C\C2=[N+](C)c3ccc4ccccc4c3C2(C)C)C(C)(C)c2ccccc21	67*	0.4	0.3	56*	i	-5.9*
OC1(c2ccc(F)cc2)CC2CCC(C1)N2Cc1nnnn1C1CCCC1 (stereo not drawn)	88*	0.2	0.1	81*	-2	0.0038
COc1ccccc1CC1/C(=N/O)C2CCN1CC2 (stereo not drawn)	18	0.9	0.8	9	5	-0.087
COC(=O)C(O)(c1ccc(N(C)S(=O)(=O)c2ccccc2)cc1)C(F)(F)F (stereo not drawn)	92*	0.1	0.1	88*	·	-0.86
COc1ccc2c(c1)CC1(CN2C)C(=O)NC(=O)N(c2ccc(F)cc2)C1=O (stereo not drawn)	19	0.3	0.8	71*	7	0.54
Nc1c(C(=O)OCC2CCCO2)c2nc3ccccc3nc2n1Cc1cccs1 (stereo not drawn)	41	0.4	0.6	57*	13	-2.4
Cc1ccc(S(=O)(=O)Cc2ccc(C(=O)N3CCC4(CC3)OCCO4)o2)cc1	62*	0.3	0.4	70*	-3	0.022
COC(=O)C(O)(c1ccc(NC(=S)NC(=O)c2ccccc2)cc1)C(F)(F)F (stereo not drawn)	9	0.5	0.9	50*	0	-3.1
C1=C(CCNCc2ccccc2)CCCC1	70*	0.8	0.3	19	-4	1.1
CCOC(=O)C(O)(c1cn(C)c2ccccc12)C(F)(F)F (stereo not drawn)	9	2.6*	0.9	-164	3	0.93
O=C(c1ccc2c(c1)ncn2C1CCCCC1)N1CCC2(CC1)OCCO2	5	1.1	1	-10	-1	-0.49
COC(=O)C1=C(c2cc3ccccc3s2)C[C@@H]2CC[C@H]1N2C(=O)NCc1ccccc1	·	·	·	·	·	-2.4
CC(N)C(=O)c1ccco1 (stereo not drawn)	1	0.9	1	9	8	·
CC(C)OCCCNC(=O)c1c(N)n(Cc2cccs2)c2nc3ccccc3nc12	14	0.1	0.9	91*	·	-0.77
O=C1NC(=O)C(CCc2ccncc2)(c2ccccc2)C(=O)N1	55*	0.1	0.4	93*	4	-0.46
COC(=O)C1=C(c2cc3ccccc3s2)C[C@@H]2CC[C@H]1N2C(=O)NCc1ccc(F)cc1	·	·	·	·	·	-3.4*
C=Cn1ccnc1P(=S)(c1nccn1C=C)C1CCCCC1	70*	0.9	0.3	15	2	-0.69
COC(=O)[C@@H]1C[C@@]1(C)[C@@H](NP(=O)(c1ccccc1)c1ccccc1)c1ccccc1	·	·	·	·	·	0.29
CCSc1nnc(C(N)Cc2ccccc2)o1 (stereo not drawn)	-2	1.2	1	-16	-2	0.1
C#CCNc1ccncc1S(=O)(=O)NC(=O)NC(C)C	·	·	·	·	9	0.091
CC1CCC[C@H](O)CCCCCc2cc(O)cc(O)c2C(=O)O1 (stereo partly drawn)	·	·	·	·	·	-0.91
O=C1C2(c3ccccc3)CN3CN(C2)CC1(c1ccccc1)C3	55*	1.2	0.5	-21	5	0.29
Cn1c(O)c(C=NC2CC(C)(C)NC(C)(C)C2)c(=O)n(C)c1=O	7	0.8	0.9	15	5	-0.61
Nc1c(C(=O)NC2CCCC2)c2nc3ccccc3nc2n1CC1CCCO1 (stereo not drawn)	2	0.7	1	27	7	-6.4*
COC(=O)C1=C(c2ccc(S(C)(=O)=O)cc2)C[C@@H]2CC[C@H]1N2C(=O)N1CCOCC1	·	·	·	·	·	1.5
